Test results reported in BindingDB's records for doi:10.1016/j.ejmech.2016.05.060 (Xi'An Jiaotong University, 2016).

How the values were obtained:
[1] = biological target: T1, M-phase inducer phosphatase 2 (Homo sapiens, UniProt P30305); assay: Inhibition of human recombinant GST-tagged CDC25B assessed as reduction in dephosphorylation of florigenic phosphatase substrate preincubated for 1 hr followed by substrate addition measured after 1 hr by fluorescence assay
T1 sequence (P30305 whole entry): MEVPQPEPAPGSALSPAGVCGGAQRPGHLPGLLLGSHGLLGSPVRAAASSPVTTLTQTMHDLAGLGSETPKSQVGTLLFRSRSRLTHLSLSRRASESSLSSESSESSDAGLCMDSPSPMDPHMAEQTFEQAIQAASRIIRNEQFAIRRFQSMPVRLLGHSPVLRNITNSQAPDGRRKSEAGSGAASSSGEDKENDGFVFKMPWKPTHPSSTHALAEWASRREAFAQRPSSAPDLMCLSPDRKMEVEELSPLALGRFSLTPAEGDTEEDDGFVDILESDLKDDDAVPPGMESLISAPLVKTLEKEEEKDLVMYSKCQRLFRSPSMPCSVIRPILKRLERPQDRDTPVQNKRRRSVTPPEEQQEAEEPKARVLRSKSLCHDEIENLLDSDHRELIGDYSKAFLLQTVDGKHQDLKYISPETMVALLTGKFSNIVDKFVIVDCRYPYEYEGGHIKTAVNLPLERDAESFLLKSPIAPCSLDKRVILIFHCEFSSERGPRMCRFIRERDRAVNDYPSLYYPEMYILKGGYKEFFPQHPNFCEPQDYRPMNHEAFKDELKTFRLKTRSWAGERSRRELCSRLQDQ
Summary of the method: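 Purified GST-CDC25B fusion protein was preincubated with compound for 1 h, then fluorescein diphosphate ([…]) was added. Fluorescence was read within the linear range of the reaction after 1 h at room temperature. Na₃VO₄ served as positive control and DMSO as negative control.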

[2] = biological target: T2, Tyrosine-protein phosphatase non-receptor type 1 (Homo sapiens, UniProt P18031); assay: Inhibition of human recombinant GST-tagged PTP1B catalytic domain expressed in Escherichia coli BL21-Conden plus (DE3) using pNPP as substrate
T2 sequence (P18031 whole entry): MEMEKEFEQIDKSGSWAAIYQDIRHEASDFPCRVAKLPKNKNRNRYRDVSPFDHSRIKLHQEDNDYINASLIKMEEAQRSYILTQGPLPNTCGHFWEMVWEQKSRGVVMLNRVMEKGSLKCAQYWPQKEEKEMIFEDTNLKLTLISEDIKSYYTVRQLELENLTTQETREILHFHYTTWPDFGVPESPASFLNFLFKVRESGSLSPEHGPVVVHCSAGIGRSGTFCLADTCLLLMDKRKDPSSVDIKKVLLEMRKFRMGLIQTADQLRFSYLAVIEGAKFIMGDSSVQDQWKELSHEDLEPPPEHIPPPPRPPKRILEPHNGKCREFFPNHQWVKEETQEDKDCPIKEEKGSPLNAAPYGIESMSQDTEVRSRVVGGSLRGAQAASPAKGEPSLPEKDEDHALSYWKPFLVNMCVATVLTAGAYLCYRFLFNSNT

IC50 [1] [µM] | IC50 [2] [µM] | Compound
2.47 |  | CC(C)N1C(=O)/C(=C/c2ccc(OCCN(C)c3ccccn3)cc2)S/C1=N\O
 | 8.66 | CCOC(=O)c1c(C)[nH]c(/C=C2\S/C(=N\c3ccccc3)N(c3ccccc3)C2=O)c1C
5.83 |  | CCOC(=O)c1c(C)[nH]c(/C=C2\S/C(=N/O)N(C(C)C)C2=O)c1C
2.74 |  | CCOC(=O)c1c(C)[nH]c(/C=C2\S/C(=N\c3ccc(OC)cc3)N(c3ccc(OC)cc3)C2=O)c1C
2.87 | 6.09 | CCOC(=O)c1c(C)[nH]c(/C=C2\S/C(=N\c3ccc(F)cc3)N(c3ccc(F)cc3)C2=O)c1C
3.66 |  | CCOC(=O)c1c(C)[nH]c(/C=C2\S/C(=N\c3ccccc3F)N(c3ccccc3F)C2=O)c1C
3.39 | 6.83 | CCOC(=O)c1c(C)[nH]c(/C=C2\S/C(=N\c3cccc(F)c3)N(c3cccc(F)c3)C2=O)c1C

Compound | IC50 [1] [µM] | IC50 [2] [µM]
[O]=[V]([OH])([OH])[OH] | 0.91 | 
